The values that follow come from ChEMBL document CHEMBL1141482, “Selective, high affinity A(2B) adenosine receptor antagonists: N-1 monosubstituted 8-(pyrazol-4-yl)xanthines” (Bioorg Med Chem Lett, 2008).

In one experiment the target is T1, Adenosine receptor A1 (Homo sapiens, UniProt P30542).
T1 sequence (P30542 whole entry): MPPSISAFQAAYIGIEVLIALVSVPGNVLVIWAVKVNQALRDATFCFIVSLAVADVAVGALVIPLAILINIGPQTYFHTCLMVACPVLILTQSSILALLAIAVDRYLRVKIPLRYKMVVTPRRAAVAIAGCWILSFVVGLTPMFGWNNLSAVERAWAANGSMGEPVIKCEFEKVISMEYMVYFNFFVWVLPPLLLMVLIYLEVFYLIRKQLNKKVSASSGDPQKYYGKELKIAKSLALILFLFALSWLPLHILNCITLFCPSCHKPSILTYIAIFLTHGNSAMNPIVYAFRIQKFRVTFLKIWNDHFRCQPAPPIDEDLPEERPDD
Description: Displacement of [3H]-CPX from human A1 receptor expressed in CHO cell membranes. The essentials: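 Competitive binding on membranes prepared from A1-expressing CHO cells, radioligand 3H-CPX at 0.5 nM.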
A general note: Displacement assays read how much labelled ligand stays bound in the presence of the test substance.

Another experiment deals with Adenosine receptor A2a (Homo sapiens, UniProt P29274). The experiment in a line: Displacement of [3H]ZM241385 from human A2A receptor expressed in HEK293 cell membranes. In short, it runs like this:
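A2A affinity by competition with 3H-ZM241385 (2 nM) for binding sites in membranes from HEK-A2A cells.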

A further experiment has as its target T2, Adenosine receptor A3 (Homo sapiens, UniProt P0DMS8).
T2 sequence (P0DMS8 whole entry): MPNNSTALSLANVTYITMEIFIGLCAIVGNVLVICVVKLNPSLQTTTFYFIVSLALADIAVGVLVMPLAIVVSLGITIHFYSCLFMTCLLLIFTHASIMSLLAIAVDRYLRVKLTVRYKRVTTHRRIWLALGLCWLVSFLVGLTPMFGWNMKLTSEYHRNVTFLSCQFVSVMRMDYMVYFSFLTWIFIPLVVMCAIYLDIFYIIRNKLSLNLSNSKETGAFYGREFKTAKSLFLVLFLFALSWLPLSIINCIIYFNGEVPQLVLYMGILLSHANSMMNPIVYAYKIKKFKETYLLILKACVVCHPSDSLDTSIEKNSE
Description: Displacement of [125I]-AB-MECA from human A3 receptor expressed in CHO cells. The experiment is classed as cell-based. In short, it runs like this: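 A3 binding: competition for sites labeled by 125I-AB-MECA using CHO cells expressing the A3 receptor.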

The species entered for experiment [1] is Homo sapiens. Description: Selectivity for human A2B receptor over human A2A receptor.
The species named for experiment [2] is Homo sapiens. Description: Selectivity for human A2B receptor over human A1 receptor.
For experiment [3], the species on record is Homo sapiens. The experiment in a line: Selectivity for human A2B receptor over human A3 receptor.
In another experiment the target is T3, Adenosine receptor A2b (Homo sapiens, UniProt P29275).
T3 sequence (P29275 whole entry): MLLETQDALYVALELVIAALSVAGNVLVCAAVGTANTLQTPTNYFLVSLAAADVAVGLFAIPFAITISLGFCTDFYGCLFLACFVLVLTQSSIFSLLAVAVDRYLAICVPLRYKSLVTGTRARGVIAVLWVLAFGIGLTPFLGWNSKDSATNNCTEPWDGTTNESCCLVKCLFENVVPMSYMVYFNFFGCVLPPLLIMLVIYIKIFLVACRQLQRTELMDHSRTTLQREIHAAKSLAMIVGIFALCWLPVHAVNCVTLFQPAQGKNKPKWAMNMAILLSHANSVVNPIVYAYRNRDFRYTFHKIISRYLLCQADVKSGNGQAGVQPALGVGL
The experiment in a line: Displacement of [3H]-ZM241385 from human A2B receptor expressed in HEK293 cell membranes. The essentials:
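Membranes from HEK cells expressing A2B; binding sites labeled with 3H-ZM241385 at 14 nM and displaced competitively.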

Adenosine receptor A2a, sequence (P29274 whole entry): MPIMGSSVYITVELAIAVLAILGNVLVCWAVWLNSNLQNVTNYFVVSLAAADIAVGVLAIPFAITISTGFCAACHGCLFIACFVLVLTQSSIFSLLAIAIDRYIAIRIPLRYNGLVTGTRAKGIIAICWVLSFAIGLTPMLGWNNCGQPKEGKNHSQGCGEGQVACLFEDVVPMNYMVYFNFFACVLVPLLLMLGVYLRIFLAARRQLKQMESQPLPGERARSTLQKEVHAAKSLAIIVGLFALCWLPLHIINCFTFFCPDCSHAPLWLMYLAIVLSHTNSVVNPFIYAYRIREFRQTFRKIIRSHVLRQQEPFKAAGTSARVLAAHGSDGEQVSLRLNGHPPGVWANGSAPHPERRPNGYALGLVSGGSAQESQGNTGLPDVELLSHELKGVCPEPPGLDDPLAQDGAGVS

A word on the Ki: it is a measure of affinity in units of concentration, obtained from inhibition or displacement. A lower Ki goes with tighter binding. `O=c1[nH]c2nc(-c3cnn(Cc4noc(-c5ccc(C(F)(F)F)cc5)n4)c3)[nH]c2c(=O)n1CC1CC1`: the Ki at Adenosine receptor A1 was over 6000 nM; on Adenosine receptor A2a, over 5000 nM; on Adenosine receptor A3 it was over 9000 nM; on Adenosine receptor A2b, 13 nM. Moreover, the Ratio Ki was over 380 in the experiment filed under Homo sapiens [1], over 460 in the experiment filed under Homo sapiens [2] and over 700 in the experiment listed under Homo sapiens [3].

As for `CCCCn1c(=O)[nH]c2nc(-c3cnn(Cc4noc(-c5ccc(Cl)cc5)n4)c3)[nH]c2c1=O`, the Ki at Adenosine receptor A1 was over 6000 nM; at Adenosine receptor A2a it was over 5000 nM; at Adenosine receptor A3, over 9000 nM; at Adenosine receptor A2b, 23 nM. Further, the values for the Ratio Ki in the experiment listed under Homo sapiens [1], in the experiment filed under Homo sapiens [2] and in the experiment listed under Homo sapiens [3] were over 210, over 260 and over 400, respectively.

For `CCCCn1c(=O)[nH]c2nc(-c3cnn(Cc4cccc(F)c4)c3)[nH]c2c1=O`, the Ki on Adenosine receptor A1 is 4200 nM; on Adenosine receptor A2a it was over 5000 nM; at Adenosine receptor A3, 270 nM; at Adenosine receptor A2b, 18 nM. The Ratio Ki was over 280 in the experiment filed under Homo sapiens [1], 230 in the experiment listed under Homo sapiens [2] and 15 in the experiment filed under Homo sapiens [3].

For the compound `O=c1[nH]c2nc(-c3cnn(Cc4noc(-c5ccc(Cl)cc5)n4)c3)[nH]c2c(=O)n1CC1CC1`, the Ki on Adenosine receptor A1 was over 6000 nM; on Adenosine receptor A2a, over 5000 nM; at Adenosine receptor A3, over 9000 nM; on Adenosine receptor A2b it was 48 nM. Further, the Ratio Ki in the experiment listed under Homo sapiens [1] was over 100; in the experiment listed under Homo sapiens [2] it was over 120; in the experiment listed under Homo sapiens [3], over 190.

Consider `CCCn1c(=O)[nH]c2nc(-c3cnn(Cc4cccc(C(F)(F)F)c4)c3)[nH]c2c1=O`, for which the Ki at Adenosine receptor A1 is over 6000 nM; at Adenosine receptor A2a it was over 5000 nM; at Adenosine receptor A3, 700 nM; at Adenosine receptor A2b it was 8 nM. For the same compound, the Ratio Ki in the experiment filed under Homo sapiens [1] was over 620; in the experiment listed under Homo sapiens [2] it was over 750; in the experiment filed under Homo sapiens [3], 80.

With `CCn1c(=O)[nH]c2nc(-c3cnn(Cc4cccc(C(F)(F)F)c4)c3)[nH]c2c1=O`, the Ki was over 6000 nM on Adenosine receptor A1, over 5000 nM at Adenosine receptor A2a, over 9000 nM at Adenosine receptor A3 and 6 nM on Adenosine receptor A2b. Besides, the Ratio Ki is over 830 in the experiment listed under Homo sapiens [1], over 1000 in the experiment listed under Homo sapiens [2] and over 1500 in the experiment filed under Homo sapiens [3].

Take `CCCn1c(=O)[nH]c2nc(-c3cnn(Cc4cc(-c5ccccc5)on4)c3)[nH]c2c1=O`: the Ki is over 6000 nM at Adenosine receptor A1, over 5000 nM on Adenosine receptor A2a, over 9000 nM on Adenosine receptor A3 and 22 nM at Adenosine receptor A2b. Also, the Ratio Ki in the experiment filed under Homo sapiens [1] was over 230; in the experiment listed under Homo sapiens [2], over 270; in the experiment filed under Homo sapiens [3], over 400.

For the compound `CCCn1c(=O)[nH]c2nc(-c3cnn(Cc4cccc(F)c4)c3)[nH]c2c1=O`, the Ki at Adenosine receptor A1 is 1800 nM; at Adenosine receptor A2a, 1730 nM; at Adenosine receptor A3 it was 160 nM; at Adenosine receptor A2b, 11 nM. The Ratio Ki is 160 in the experiment listed under Homo sapiens [1], 160 in the experiment filed under Homo sapiens [2] and 15 in the experiment listed under Homo sapiens [3].

In the case of `CC(C)Cn1c(=O)[nH]c2nc(-c3cnn(Cc4cccc(F)c4)c3)[nH]c2c1=O`, the Ki was over 6000 nM at Adenosine receptor A1, over 5000 nM on Adenosine receptor A2a, 1600 nM on Adenosine receptor A3 and 24 nM on Adenosine receptor A2b. For the same compound, the Ratio Ki in the experiment filed under Homo sapiens [1] is over 200; in the experiment listed under Homo sapiens [2] it was over 250; in the experiment filed under Homo sapiens [3], 70.
